Bim-Bfl-1 = human Bim-Bfl-1 interaction inhibition; Bead-based flow cytometry, Bim-Bfl-1 binding inhibition; 190,000 tested, 0.12% active; inhibition, % at 10 µM
Target sequence (Q16548 whole entry, looked up): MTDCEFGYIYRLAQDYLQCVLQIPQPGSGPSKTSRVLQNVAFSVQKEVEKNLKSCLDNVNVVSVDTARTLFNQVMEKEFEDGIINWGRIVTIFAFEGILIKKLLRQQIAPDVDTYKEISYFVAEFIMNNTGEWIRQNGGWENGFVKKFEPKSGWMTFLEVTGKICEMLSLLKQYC
Bcl-XL Bim block = disrupts Bim peptide binding to human Bcl-XL; Q07817; bead flow cytometry, fluorescence; inhibition, % at 10 µM; 190,000 tested, 0.04% active; AID 1007
Bcl-2 Bim block = disrupts Bim peptide binding to human Bcl-2. AID 950. Bead-based flow cytometry, Bim peptide-Bcl-2 binding. inhibition, % at 10 µM. 190,000 tested, 0.06% active. P10415; in the data active = inhibition above about 40%
Bcl-B Bim block = inhibitors of Bim-Bcl-B interaction, human | AID 951 | inhibition, % at 10 µM | Q9HD36 | 190,000 tested, 0.073% active | bead-based flow cytometry, Bim peptide-Bcl-B binding
Target sequence (Q9HD36 whole entry, looked up): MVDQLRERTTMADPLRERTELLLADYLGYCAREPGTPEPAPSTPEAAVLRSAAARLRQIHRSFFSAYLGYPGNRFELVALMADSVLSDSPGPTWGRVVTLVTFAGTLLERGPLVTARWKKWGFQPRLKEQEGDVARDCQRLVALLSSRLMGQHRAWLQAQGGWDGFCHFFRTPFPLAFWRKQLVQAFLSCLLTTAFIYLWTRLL
Bcl-W Bim block = disrupts Bim peptide binding to human Bcl-W; bead-based flow cytometry; inhibition, % at 10 µM; AID 952; Q92843; 190,000 tested, 0.02% active;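 also: higher means less fluorescent Bim peptide bound to Bcl-W beads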
Target sequence (Q92843 whole entry, looked up): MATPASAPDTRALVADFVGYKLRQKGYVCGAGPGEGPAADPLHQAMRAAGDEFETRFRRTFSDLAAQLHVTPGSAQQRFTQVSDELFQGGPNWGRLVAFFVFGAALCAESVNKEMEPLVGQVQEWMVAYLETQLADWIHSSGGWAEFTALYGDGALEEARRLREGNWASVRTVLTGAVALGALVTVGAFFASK
Rad51 HR inh = blocks human Rad51 in homologous recombination. hRad51 DNA strand exchange, fluorescence dequenching. inhibition, % at 10 µM. AID 1385. 200,000 tested, 0.085% active;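 active = inhibition above 40% at the single screening dose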
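material = hRad51 filaments on single-stranded DNA | reagent = Donor/quencher-labelled 47-bp dsDNA substrate | compound = 10 µM final, single point | schedule = strand-exchange reaction 15 min at room temperature | measured by = fluorescein emission 520 nm, excitation 485 nm | read-out basis = % inhibition versus plate control and blank means | benchmarks = plate controls and plate blanks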
A number is an active result; n = inactive; x = no result shown. Shown are actives, neighbours in structure and some others; about 0.23% of the full set was active somewhere. Rule as the data show it, unless noted: active = inhibition above about 40%.

SMILES	Bim-Bfl-1	Bcl-XL Bim block	Bcl-2 Bim block	Bcl-B Bim block	Bcl-W Bim block	Rad51 HR inh
O=[N+]([O-])c1ccc(N/N=C/c2cccc(O)c2O)c(S(=O)(=O)N2CCOCC2)c1	n	n	n	n	n	n
O=C(Nc1ccccc1)C1=C(c2ccccc2)S(=O)(=O)CCS1(=O)=O	n	n	n	n	n	41.6
Cc1cc(C(=O)C(C)Sc2cccc[n+]2[O-])c(C)n1-c1ccc(Cl)cc1 (stereo unspecified)	n	n	n	n	n	n
Cc1ccc(SCc2c(-c3ccccc3)nn(C)c2Cl)cc1	n	n	n	n	n	n
CN(C(=O)CSc1nc(N)c2c3c(sc2n1)CSC(C)(C)C3)c1ccccc1	n	n	n	n	n	n
CN1/C(=C\C(=O)Nc2ccc(Cl)cc2)C(C)(C)c2ccccc21	n	40.0	n	n	n	n
Cc1ccc(/C=N/NC(=O)CSc2nnc(-c3ccc(Cl)cc3)n2-c2ccccc2)o1	n	n	n	48.0	n	n
CCOc1cc(C=O)ccc1OS(=O)(=O)c1ccc(NC(C)=O)cc1	n	n	n	n	n	n
COc1cc2[nH]c(=S)nc(NC3CCCC3)c2cc1OC	n	44.0	n	n	n	n
O=C(Nc1ccccc1F)C1CCCN(S(=O)(=O)c2ccccc2)C1 (stereo unspecified)	n	n	n	n	n	n
CCOc1ccc(NC2=C(Cl)C(=O)N(Cc3ccccc3)C2=O)cc1	n	n	n	n	n	n
Nc1c(Cl)cc(-c2csc(N3CCCC3c3nc4cc(Cl)c(N5CCCCC5)cc4n3CCOCCO)n2)cc1Cl (stereo unspecified)	x	x	x	x	x	n
O=C(c1cc2ccccc2oc1=O)N(c1ccccc1)C1C=CS(=O)(=O)C1 (stereo unspecified)	41	n	n	n	n	n
CCOC(=O)N1CCN(C(=O)CSc2ccc3nnc(-c4cccnc4)n3n2)CC1	n	n	n	n	n	n
O=[N+]([O-])c1ccc(N/N=C/c2ccc(O)c(O)c2O)c(S(=O)(=O)N2CCOCC2)c1	63	n	n	n	40	n
CC1=CC(=O)c2c(O)ccc(O)c2C1=O	66.0	n	n	n	45.0	n
CC(C)(C)C1=CC(=O)C(=O)C(C(C)(C)C)=C1	56.0	n	n	n	n	n
CC1(C(=O)N(CC(=O)NC2CCCC2)Cc2ccco2)CC(=O)N=C2C=CC=CN21 (stereo unspecified)	x	n	88.0	x	n	n
O=C(CNc1ccccc1)N/N=C/c1ccc([N+](=O)[O-])o1	n	n	n	n	n	n
CC1N(C)c2cccc3cccc(c23)N1C	43.0	n	n	n	n	n
CC(=O)OCCNc1cc(Sc2nc3ccccc3[nH]2)c2nonc2c1[N+](=O)[O-]	44.0	n	n	n	n	n
Cc1ccc(O)c(NC2=C(Cl)C(=O)N(Cc3ccccc3)C2=O)c1	58	n	n	n	51	n
O=C(c1ccc2c(c1)OCO2)N(Cc1cccs1)C1(C(=O)NC2CCCCC2)CCCCC1	n	n	n	n	n	n
O=C(O)CCCNc1cc(N2CCC3(CC2)OCCO3)c2noc3c2c1C(=O)c1ccccc1-3	42.0	n	n	n	n	x
Cc1cc2nc3n(c2cc1C)CC1CC(C(=O)NCC2CC2)N(C)C31 (stereo unspecified)	x	x	x	x	x	n
SMILES	Bim-Bfl-1	Bcl-XL Bim block	Bcl-2 Bim block	Bcl-B Bim block	Bcl-W Bim block	Rad51 HR inh
O=C(O)c1ccccc1C(=O)Nc1ccccc1	n	n	n	n	n	n
COc1ccccc1C(=O)N=Nc1c(O)[nH]c2ccc([N+](=O)[O-])cc12	n	44.0	n	n	n	n
COc1cc(C)c2c(c1C=O)Oc1c(c(C)c(O)c3c1C(O)OC3=O)OC2=O (stereo unspecified)	n	n	n	n	n	47.4
NNC(=S)NCCc1ccccc1	n	n	n	n	n	n
CCN(C(=O)CSc1nnc(-c2ccncc2)n1-c1ccccc1)C1CCS(=O)(=O)C1 (stereo unspecified)	n	n	n	n	n	n
COc1ccc(CSCC(=O)N/N=C/c2ccccc2O)cc1	n	n	n	n	n	n
O=C(CSc1nnc(-c2ccc(Cl)cc2)n1-c1ccc(Cl)cc1)N/N=C/c1ccco1	n	n	n	n	n	n
C=CCNc1oc(-c2ccc(OC)cc2)nc1C#N	n	n	n	n	n	89
CCCn1nnnc1SCC(=O)N1CCN(C(=O)c2ccco2)CC1	n	n	n	n	n	n
COC(=O)c1ccccc1NC(=O)NCC1CCCO1 (stereo unspecified)	n	n	n	n	n	n
COc1ccc(CCNC(=O)c2ccc3nc(-c4ccco4)c(-c4ccco4)nc3c2)cc1OC	42	n	n	n	n	x
CC(=O)N1CCN(C(=O)c2ccc(-n3c(C)ccc3C)cc2)CC1	n	n	n	41.0	n	n
CCN(CC)c1ccc(NC2=C(Cl)C(=O)c3ccccc3C2=O)cc1	70.0	n	n	n	n	x
Cc1ccc(Sc2c(C#N)c(-c3ccccc3)nn2C)cc1	47	n	78	68	n	n
O=C(CC1CCOCC1)Nc1ccc(Cl)c(Cl)c1	n	n	n	n	n	n
Cc1cnc(NC(=O)CN2C(=O)C3CC=CCC3C2=O)s1 (stereo unspecified)	n	n	n	n	n	n
COC(=O)COc1ccc(S(=O)(=O)NCCC2=CCCCC2)cc1C	n	n	n	n	n	45
O=C(O)Cc1sc(-c2ccccc2)nc1-c1ccccc1	n	n	n	n	n	n
O=S(=O)(Nc1ccc(O)c(CN2CCCCC2)c1)c1ccccc1	n	n	n	n	n	56.6
CC(C)n1nnnc1SCC(=O)N1CCN(C(=O)c2ccco2)CC1	n	50	n	93	n	n
Cc1cc2nc3c(nc2cc1C)C1(C(=O)O)CCC3(C)C1(C)C (stereo unspecified)	n	n	n	n	n	40.3
O=C(CN1C(=O)C2CC=CCC2C1=O)Nc1nccs1 (stereo unspecified)	n	n	n	n	n	52
S=C(NCCc1ccccc1)NCCc1ccccc1	44.0	n	n	n	n	n
Cc1cc(NC(=O)CSc2nncn2-c2ccccc2)no1	n	n	n	n	n	n
COCc1cc(C)nc2sc(C(=O)NCCO)c(-n3cccc3)c12	n	n	n	n	n	44.8
CC(C)(C)NC(=O)CCN(/N=C/c1ccc([N+](=O)[O-])o1)C1=NS(=O)(=O)c2ccccc21	n	53.0	n	n	n	n
Cc1ccc(CNC(=O)CSCc2ccc(F)cc2)cc1	n	n	n	n	n	46
COc1ccccc1C(=O)NCC(=O)N/N=C/c1cccc(Cl)c1	n	n	n	n	n	n
O=C(NC1=NCCS1)NC12CC3CC(CC(C3)C1)C2	60.0	n	84.0	84.0	n	n
O=C1C2C3C=CC(C3)C2C(=O)N1c1ccc(N2CCN(c3ccccn3)CC2)c([N+](=O)[O-])c1 (stereo unspecified)	n	n	n	n	n	n

From PubChem
